Here are results for 18 molecules from ChEMBL document CHEMBL2203110, “Inhibition of HIV-1 capsid assembly: optimization of the antiviral potency by site selective modifications at N1, C2 and C16 of a 5-(5-furan-2-yl-pyrazol-1-yl)-1H-benzimidazole scaffold” (Bioorg Med Chem Lett, 2012).

Series [1] is described as follows: Permeability of the compound across human Caco2 cells. The series is classed as ADME, cell-based. The conditions noted are these: Caco-2, read-out: permeability. A general note: Caco-2 cells form a polarised layer with tight junctions and transporters.
Series [2] in a line: Half life in human liver microsomes. The format is ADME, Microsome. On the technique in general: Liver microsomes are a subcellular fraction often used to study metabolism.
Series [3] in a line: Half life in rat liver microsomes. The series is classed as ADME, Microsome.
In series [4] the target is T1, Structural capsid protein (Human immunodeficiency virus 1, UniProt Q76129). The experiment in a line: Inhibition of HIV1 capsid protein binding to fluorescein labeled 3-(5-(3-ethyl-5-(5-methylfuran-2-yl)-1H-pyrazol-1-yl)-1-((6-oxo-1,6-dihydropyridin-3-yl)methyl)-1H-benzo[d]imidazol-2-yl)-4-hydroxybenzoic acid after 15 mins by fluorescence polarization assay. In a few lines: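 CA-NC protein (40 nM) mixed with 40 nM fluorescein probe plus serially diluted compounds in Tris pH 8.0, 100 mM NaCl, CHAPS, DTT buffer with 2% DMSO before mixing. 15 min incubation, then fluorescence polarization read. Wells without compound defined 0% displacement; probe-only wells defined 100%.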
T1 sequence (Q76129 whole entry): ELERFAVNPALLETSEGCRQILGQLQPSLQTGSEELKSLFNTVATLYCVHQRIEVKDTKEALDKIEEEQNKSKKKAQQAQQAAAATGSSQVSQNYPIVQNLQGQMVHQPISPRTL
Background: In fluorescence polarisation assays a small probe gives low polarisation when free and higher when bound to something large.

Series [5] concerns Human immunodeficiency virus 1. The experiment in a line: Antiviral activity against HIV1. The format is functional, organism-based. In a few lines:
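Cell-based HIV-1 replication assay. EC50 is the concentration that inhibits virus replication by 50%.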

The target in series [6] is T1, Structural capsid protein. The experiment in a line: Inhibition of HIV1 capsid protein assembly using 5'-fluorescein-labeled (TG)25 oligonucleotide after 2 hrs by fluorometry-based capsid disassembly assay. In a few lines: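 Biotin-(TG)25 oligonucleotide (25 nM, overnight) immobilized on neutravidin wells; CA-NC (2 µM) assembled with 100 nM 5'-fluorescein (TG)25 in Tris pH 8.0/NaCl/ZnSO4/CHAPS/BSA/DTT buffer, 2 h RT, washed. Serially diluted compounds (buffer + 0.125% DMSO) added 2 h RT; washes, SDS release, captured fluorescence read. Ten-point curves fitted; IC50 = concentration giving 50% disassembly.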

Each structure is given as a SMILES string.

The half-life is the time needed for the level to fall by half in the phase considered. Low readings indicate fast loss, high ones slow loss. Usually IC50 stands for the concentration at which inhibition is half-maximal. Read a low IC50 as inhibition by little substance. What is called EC50 is the concentration needed to bring the measured effect to its halfway point. For the molecule `CCc1cc(-c2ccc(C(F)(F)F)o2)n(-c2ccc3c(c2)nc(-c2cc(C(=O)N4CCCC4)ccc2O)n3Cc2cc(C)c(=O)n(C)c2)n1`, the Papp in series [1] was determined as 7.2 ×10⁻⁶ cm/s. Besides, the half-life in series [2] came out at 10 min; in series [3], 18 min. Further, the IC50 in series [4] is 67 nM. This molecule had a concentration giving a half-maximal response (EC50) in series [5] of 27 nM.
On to `CCc1cc(-c2ccc(C)o2)n(-c2ccc3c(c2)nc(-c2ccccc2O)n3Cc2ccc(OC)c(O)c2)n1`, for which, in series [6], the IC50 came to 410 nM. Besides, in series [5], the EC50 was 6400 nM.
For `CCc1cc(-c2ccc(C)o2)n(-c2ccc3c(c2)nc(-c2cc(F)ccc2O)n3Cc2ccc(OC)c(O)c2)n1` the same measures were 280 nM and 10000 nM.
Consider `CCc1cc(-c2ccc(C)o2)n(-c2ccc3c(c2)nc(-c2cc(C(=O)O)ccc2O)n3Cc2ccc(OC)c(O)c2)n1`, for which the IC50 in series [6] came out at 88 nM; in series [4], 550 nM. This molecule also gave a 50% effective concentration (EC50) in series [5] of 6100 nM.
In series [6], `CCc1cc(-c2ccc(C)o2)n(-c2ccc3c(c2)nc(-c2cc(C(=O)N(C)C)ccc2O)n3Cc2ccc(OC)c(O)c2)n1` gave an IC50 of 120 nM. Moreover, in series [5], the 50% effective concentration (EC50) was 630 nM.
With `CCc1cc(-c2ccc(C)o2)n(-c2ccc3c(c2)nc(-c2ccccc2O)n3Cc2ccc(=O)[nH]c2)n1`, the IC50 in series [6] turned out to be 55 nM; in series [4] it was 690 nM. This molecule displayed a concentration for a half-maximal effect (EC50) in series [5] of 260 nM.
Molecule `CCc1cc(-c2ccc(C)o2)n(-c2ccc3c(c2)nc(-c2cc(F)ccc2O)n3Cc2ccc(=O)[nH]c2)n1` had an IC50 in series [6] of 41 nM. In series [5], this molecule came in with an EC50 of 260 nM.
`CCc1cc(-c2ccc(C)o2)n(-c2ccc3c(c2)nc(-c2cc(C(=O)O)ccc2O)n3Cc2ccc(=O)[nH]c2)n1`: the figures for the 50% inhibitory concentration (IC50) in series [6] and in series [4] were 56 nM and 650 nM, respectively. In addition, the concentration for a half-maximal effect (EC50) in series [5] was greater than 46000 nM.
As for `CCc1cc(-c2ccc(C)o2)n(-c2ccc3c(c2)nc(-c2cc(C(=O)N(C)C)ccc2O)n3Cc2ccc(=O)[nH]c2)n1`, the figures for the IC50 in series [6] and in series [4] were 49 nM and 44 nM, respectively. The molecule also displayed an EC50 in series [5] of 590 nM.
Molecule `CCc1cc(-c2ccc(C(F)(F)F)o2)n(-c2ccc3c(c2)nc(-c2cc(C(=O)N(C)C)ccc2O)n3Cc2ccc(=O)[nH]c2)n1` returned an IC50 in series [4] of 59 nM. Besides, the concentration for a half-maximal effect (EC50) in series [5] came to 91 nM.
`CCc1cc(-c2ccc(C(F)(F)F)o2)n(-c2ccc3c(c2)nc(-c2cc(C(=O)N4CCCC4)ccc2O)n3Cc2ccc(=O)[nH]c2)n1`: the Papp in series [1] turned out to be 0.19 ×10⁻⁶ cm/s. Further, the results for the half-life in series [2] and in series [3] were 30 min and 45 min, respectively. The same molecule yielded an IC50 in series [4] of 61 nM. Also, the response in series [5] was half-maximal at 62 nM (EC50).
On the same counts, the results for `CCc1cc(-c2ccc(C(F)(F)F)o2)n(-c2ccc3c(c2)nc(-c2cc(C(=O)N4CCCC4)ccc2O)n3Cc2c[nH]c(=O)c(C)c2)n1` are 6.8 ×10⁻⁶ cm/s, 11 min, 25 min, 38 nM and 28 nM.
Take `Cc1cc(-c2ccco2)n(-c2ccc3c(c2)nc(COc2ccc(C(=N)N)cc2)n3C)n1`: the IC50 in series [6] came out at 6000 nM. Further, the concentration giving a half-maximal response (EC50) in series [5] was found to be 28000 nM.
On the same counts, the results for `CCc1cc(-c2ccc(C)o2)n(-c2ccc3c(c2)nc(-c2ccc(C(N)=O)cc2)n3CC2CC2)n1` are 1000 nM and 3500 nM.
For `CCc1cc(-c2ccc(C)o2)n(-c2ccc3c(c2)nc(-c2ccc(C(N)=O)cc2)n3Cc2cccnc2)n1` the same measures were 360 nM and 2600 nM.
On the same counts, the results for `CCc1cc(-c2ccc(C)o2)n(-c2ccc3c(c2)nc(-c2ccc(C(N)=O)cc2)n3Cc2ccc(OC)c(O)c2)n1` are 790 nM and 640 nM.
`CCc1cc(-c2ccc(C)o2)n(-c2ccc3c(c2)nc(-c2ccc(C(N)=O)cc2)n3Cc2ccc(OC)nc2)n1` registered an IC50 in series [6] of 830 nM. The molecule also returned an EC50 in series [5] of 3500 nM.
`CCc1cc(-c2ccc(C)o2)n(-c2ccc3c(c2)nc(-c2ccc(C(N)=O)cc2)n3Cc2ccc(=O)[nH]c2)n1` yielded an IC50 in series [6] of 170 nM. In series [5], the EC50 came out at 13000 nM.
